Assay results taken from ChEMBL document CHEMBL1687729, “Intracellular activity of antibiotics in a model of human THP-1 macrophages infected by a Staphylococcus aureus small-colony variant strain isolated from a cystic fibrosis patient: pharmacodynamic evaluation and comparison with isogenic normal-phenotype and revertant strains” (Antimicrob Agents Chemother, 2009).
In brackets after ≈: the same amount, converted by molar mass. Activity calls are given as the source filed them. The calls are words filed in the database; no cut-off is given here.

Experiments:
[1] = tested on: Staphylococcus aureus; assay: Antibacterial activity against Staphylococcus aureus SCV isolated from cystic fibrosis patient infected in human THP-1 cells assessed as log reduction of intracellular CFU level after 24 hrs in presence of thymidine; assay type: functional, organism-based
Outline: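 SCV-infected THP-1 macrophages are exposed 24 h after phagocytosis to antibiotic, with 100 mg/liter thymidine added to the culture medium together with the drug. Read-out is change in log CFU per mg cell protein from the initial inoculum. Data are means ± SD, n = 3; significance by ANOVA with Tukey's test.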

[2] = tested on: Staphylococcus aureus; assay: Antibacterial activity against revertant Staphylococcus aureus at pH 7.4 after 24 hrs by broth microdilution method
[3] = tested on: Staphylococcus aureus; assay: Antibacterial activity against revertant Staphylococcus aureus infected in human THP-1 cells assessed as log reduction of extracellular CFU level after 24 hrs; assay type: functional, organism-based
[4] = tested on: Staphylococcus aureus; assay: Antibacterial activity against Staphylococcus aureus SCV isolated from cystic fibrosis patient at pH 7.4 after 48 hrs by broth microdilution method in absence of thymidine; assay type: functional
Outline: (§1)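 MIC by CLSI broth microdilution in cation-adjusted MH II broth. For oritavancin, 0.002% polysorbate-80 was added and non-tissue-culture-treated plates were used to limit binding to plastic. Plates were read at 24 h for normal and revertant strains and at 48 h for the SCV. Where stated, the SCV was tested with 100 mg/liter thymidine. Growth was aerobic.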

[5] = tested on: Staphylococcus aureus; assay: Antibacterial activity against normal phenotype Staphylococcus aureus at pH 7.4 after 24 hrs by broth microdilution method
[6] = tested on: Staphylococcus aureus; assay: Antibacterial activity against normal phenotype Staphylococcus aureus in infected in human THP-1 cells assessed as log reduction of extracellular CFU level after 24 hrs; assay type: functional, organism-based
[7] = tested on: Staphylococcus aureus; assay: Antibacterial activity against Staphylococcus aureus SCV isolated from cystic fibrosis patient at pH 7.4 after 48 hrs by broth microdilution method in presence of thymidine; assay type: functional; outline: as §1
[8] = tested on: Staphylococcus aureus; assay: Antibacterial activity against Staphylococcus aureus SCV isolated from cystic fibrosis patient in cation-adjusted MH 2 broth at pH 5.5 after 48 hrs by broth microdilution method; assay type: functional
Outline: (§2)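 MIC by CLSI broth microdilution in cation-adjusted MH II broth adjusted to pH 5.5. Readings were taken at 48 h for the SCV and at 24 h for the normal-phenotype strain.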

[9] = tested on: Staphylococcus aureus; assay: Antibacterial activity against normal phenotype Staphylococcus aureus in cation-adjusted MH 2 broth at pH 5.5 after 24 hrs by broth microdilution method; assay type: functional; outline: as §2
[10] = (§3) Cmax in human plasma; assay type: ADME, organism-based; settings: plasma
[11] = (§4) Fraction unbound in human plasma
[12] = tested on: Staphylococcus aureus; assay: Antibacterial activity against Staphylococcus aureus SCV isolated from cystic fibrosis patient infected in human THP-1 cells assessed as log reduction of intracellular CFU after 5 hrs; assay type: functional
Outline: (§5)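 THP-1 macrophages are infected with the SCV strain, then extracellular bacteria are eliminated after phagocytosis. Drug is added at total concentrations mimicking human serum Cmax for 5, 24 or 72 h. Lysates are plated on brain heart infusion agar and counted after 48 h. Read-out is Δlog CFU/mg cell protein from the postphagocytosis inoculum; no drug-free control is run at 72 h.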

[13] = tested on: Staphylococcus aureus; assay: Antibacterial activity against Staphylococcus aureus SCV isolated from cystic fibrosis patient infected in human THP-1 cells assessed as log reduction of intracellular CFU after 72 hrs; assay type: functional; outline: as §5
[14] = tested on: Staphylococcus aureus; assay: Antibacterial activity against Staphylococcus aureus SCV isolated from cystic fibrosis patient in cation-adjusted MH 2 broth assessed as log reduction of extracellular CFU after 5 hrs; assay type: functional
Outline: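 Broth exposure to total drug levels mimicking human serum Cmax, same concentrations as the intracellular assay, for 5 or 24 h. Medium is CA-MH broth, with 0.002% polysorbate-80 when oritavancin is tested. Samples are plated on brain heart infusion agar and incubated 48 h before SCV colonies are counted. Read-out is Δlog CFU/ml from the initial inoculum.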

[15] = tested on: Plasma; assay: as §3; assay type: ADME, organism-based; settings: in vivo
[16] = tested on: Plasma; assay: as §4

Compound	Activity [1]	MIC [2]	Activity [3]	MIC [4]	MIC [5]	Activity [6]	MIC [7]	MIC [8]	MIC [9]	Cmax [10]	fraction unbound [11]	log10cfu [12]	log10cfu [13]	log10cfu [14]	Cmax [15]	Fu [16]
Cc1onc(-c2ccccc2)c1C(=O)N[C@@H]1C(=O)N2[C@@H]1SC(C)(C)[C@@H]2C(=O)O [OXACILLIN]	Active	0.25 µg/mL (≈ 0.623 µM)	Active	0.125 µg/mL (≈ 0.311 µM)	0.5 µg/mL (≈ 1.25 µM)	Active	0.25 µg/mL	0.015 µg/mL (≈ 0.0374 µM)	0.03 µg/mL (≈ 0.0747 µM)	64000 ng/mL	0.07					
CO[C@H]1/C=C/O[C@@]2(C)Oc3c(C)c(O)c4c(O)c(c(/C=N/N5CCN(C)CC5)c(O)c4c3C2=O)NC(=O)/C(C)=C\C=C\[C@H](C)[C@H](O)[C@@H](C)[C@@H](O)[C@@H](C)[C@H](OC(C)=O)[C@@H]1C [RIFAMPIN]	Active	0.0005 µg/mL (≈ 0.000608 µM)		0.0005 µg/mL (≈ 0.000608 µM)	0.002 µg/mL (≈ 0.00243 µM)		0.002 µg/mL	0.0005 µg/mL (≈ 0.000608 µM)	0.0002 µg/mL (≈ 0.000243 µM)	18000 ng/mL	0.15	1	2			
CCCCCCCCCCNCCN[C@@]1(C)C[C@H](O[C@H]2[C@H](Oc3c4cc5cc3Oc3ccc(cc3Cl)[C@@H](O)[C@@H](NC(=O)[C@@H](CC(C)C)NC)C(=O)N[C@@H](CC(N)=O)C(=O)N[C@H]5C(=O)N[C@H]3C(=O)N[C@H](C(=O)N[C@H](C(=O)O)c5cc(O)c(CNCP(=O)(O)O)c(O)c5-c5cc3ccc5O)[C@H](O)c3ccc(c(Cl)c3)O4)O[C@H](CO)[C@@H](O)[C@@H]2O)O[C@@H](C)[C@H]1O [TELAVANCIN]	Active	0.125 µg/mL (≈ 0.0712 µM)		0.125 µg/mL (≈ 0.0712 µM)	0.125 µg/mL (≈ 0.0712 µM)		0.125 µg/mL	0.125 µg/mL (≈ 0.0712 µM)	0.125 µg/mL (≈ 0.0712 µM)	90000 ng/mL	0.07					
CN(C)c1cc(NC(=O)CNC(C)(C)C)c(O)c2c1C[C@H]1C[C@H]3[C@H](N(C)C)C(O)=C(C(N)=O)C(=O)[C@@]3(O)C(O)=C1C2=O [TIGECYCLINE]	Active	0.125 µg/mL (≈ 0.213 µM)		0.125 µg/mL (≈ 0.213 µM)	0.125 µg/mL (≈ 0.213 µM)		0.125 µg/mL	0.125 µg/mL (≈ 0.213 µM)	0.125 µg/mL (≈ 0.213 µM)	1000 ng/mL	0.2			1		
CN[C@H](CC(C)C)C(=O)N[C@H]1C(=O)N[C@@H](CC(N)=O)C(=O)N[C@H]2C(=O)N[C@H]3C(=O)N[C@H](C(=O)N[C@H](C(=O)O)c4cc(O)cc(O)c4-c4cc3ccc4O)[C@H](O)c3ccc(c(Cl)c3)Oc3cc2cc(c3O[C@@H]2O[C@H](CO)[C@@H](O)[C@H](O)[C@H]2O[C@H]2C[C@](C)(N)[C@H](O)[C@H](C)O2)Oc2ccc(cc2Cl)[C@H]1O [VANCOMYCIN]	Active		Active			Active				50000 ng/mL	0.5					
GENTAMICIN [listing 1 of 2 here]															18000 ng/mL	100%
GENTAMICIN [listing 2 of 2 here]	Active			0.125 µg/mL			0.125 µg/mL	4 µg/mL	8 µg/mL							
